Experimental data from ChEMBL document CHEMBL3352791, “Thioaryl naphthylmethanone oxime ether analogs as novel anticancer agents” (J Med Chem, 2014).
Calls of active or inactive are those of the source. The rule behind the calls is not given here.

Tests used:
MCF7 [1] = assay: Induction of apoptosis in human […] cells assessed as loss of mitochondrial membrane potential at 5 uM after 24 hrs by JC-1 staining based flow cytometry; type: functional, cell-based
Procedure, shortened: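 Cells given 5μM compound for 24 h, trypsinized, stained with JC-1 (1μg/ml) in medium 15 min at 37°C, PBS-washed, analysed by flow cytometry on FL1 and FL2 channels.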

MDA-MB-231 [2] = assay: Antiinvasion activity in human MDA-MB-231 cells assessed as inhibition of EGF-induced cell invaded to matrigel coated invasion chamber at 1 uM after 24 hrs by Transwell invasion assay; type: functional, cell-based
Procedure, shortened: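 Transwell matrigel invasion (8 µm pore): cells at 1x10^5 cells/mL in 2% FBS medium in upper chamber; lower chamber medium with 1µM compound and EGF 100ng/ml; 24 h. Invaded cells on filter underside fixed, crystal-violet stained, counted in six random fields at 20×, dye dissolved in 0.1% SDS read at 540nm; triplicate chambers.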

[3] = molecular target: Transforming growth factor beta-1 proprotein (Homo sapiens) (UniProt P01137); assay: Inhibition of TGFbeta1 (unknown origin) at 10 uM
Chain of Transforming growth factor beta-1 proprotein (Homo sapiens) (P01137 279-390 limits assumed): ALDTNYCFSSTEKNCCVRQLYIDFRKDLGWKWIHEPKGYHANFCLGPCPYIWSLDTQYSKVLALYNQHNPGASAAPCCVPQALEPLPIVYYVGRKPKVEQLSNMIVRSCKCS

[4] = molecular target: Phosphodiesterase 4 (Homo sapiens) (UniProt P27815+Q08499+Q07343+Q08493); assay: Inhibition of PDE4 CAT (unknown origin) activity at 1 to 10 uM; type: protein assay
Procedure, shortened: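 Recombinant PDE isoform activity was read by fluorescence polarization. A binding reagent complexes with the nucleotide monophosphate that the phosphodiesterase generates from cAMP/cGMP, and this raises the polarization of the labelled substrate. Reference standards were PDE1A3 10µM IBMX, PDE2A3 1nM BAY 60-7550, PDE3CAT 1µM cilostazol, PDE4CAT rolipram, PDE5CAT 0.1µM sildenafil, PDE7A […], PDE8A1 10µM BRL-50481, PDE9A1 1µM SB 36216 and PDE11A1 dipyridamole.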

[5] = molecular target: Signal transducer and activator of transcription 3 (Homo sapiens) (UniProt P40763); assay: Inhibition of EGF-induced STAT3 phosphorylation in human MDA-MB-231 cells at 1 uM by ELISA; type: cell-based
Chain of Signal transducer and activator of transcription 3 (Homo sapiens) (P40763 whole entry): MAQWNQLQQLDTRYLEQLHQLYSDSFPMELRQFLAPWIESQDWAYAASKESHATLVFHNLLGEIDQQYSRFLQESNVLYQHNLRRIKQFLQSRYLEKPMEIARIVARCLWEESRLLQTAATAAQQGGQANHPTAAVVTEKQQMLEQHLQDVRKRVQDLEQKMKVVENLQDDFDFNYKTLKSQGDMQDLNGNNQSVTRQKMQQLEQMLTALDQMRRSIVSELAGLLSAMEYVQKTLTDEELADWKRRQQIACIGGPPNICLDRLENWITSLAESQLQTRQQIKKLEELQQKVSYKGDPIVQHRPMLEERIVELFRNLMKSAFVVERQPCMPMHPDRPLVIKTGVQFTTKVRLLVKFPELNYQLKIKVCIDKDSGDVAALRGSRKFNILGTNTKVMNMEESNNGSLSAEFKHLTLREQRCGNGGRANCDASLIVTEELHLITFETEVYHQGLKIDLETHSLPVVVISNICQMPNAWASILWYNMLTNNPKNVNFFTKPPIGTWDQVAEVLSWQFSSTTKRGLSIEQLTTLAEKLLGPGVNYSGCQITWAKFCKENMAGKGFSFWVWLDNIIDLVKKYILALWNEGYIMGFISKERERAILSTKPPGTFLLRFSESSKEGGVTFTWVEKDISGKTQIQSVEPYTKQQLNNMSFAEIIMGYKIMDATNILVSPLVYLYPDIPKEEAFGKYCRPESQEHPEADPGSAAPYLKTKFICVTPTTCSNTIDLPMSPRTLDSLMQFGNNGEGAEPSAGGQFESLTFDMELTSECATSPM

MDA-MB-231 [6] = assay: Cytotoxicity against human […] cells assessed as cell viability at 5 uM by MTT assay in presence of z-LEHD-FMK caspase-9 inhibitor; type: functional, cell-based
Procedure, shortened: (§1)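 Cells seeded 1×10^4/well in DMEM with 10% FBS, adhered overnight, serum-starved 4 h; pre-incubated 2 h with Z-IETD-FMK or Z-LEHD-FMK (10µM each), then 5μM compound for a further 24 h; viability by MTT.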

MDA-MB-231 [7] = assay: Antiproliferative activity against human […] cells at 2.5 to 7.5 uM by annexin V-FITC/propidium iodide staining-based flow cytometric analysis; type: functional, cell-based
MDA-MB-231 [8] = assay: Inhibition of TGF-beta1 expression in human MDA-MB-231 cells at 1 uM after 24 hrs by qPCR analysis; type: functional, cell-based
Procedure, shortened: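 Gene expression was measured by qPCR in MDA-MB-231 breast cancer cells treated with 1µM compound. GAPDH served as the housekeeping internal control.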

MCF7 [9] = assay: Antiproliferative activity against human […] cells at 2.5 to 7.5 uM by annexin V-FITC/propidium iodide staining-based flow cytometric analysis; type: functional, cell-based
[10] = molecular target: Plasminogen activator inhibitor 1 (Homo sapiens) (UniProt P05121); assay: Inhibition of basal level PAI-1 phosphorylation in human MDA-MB-231 cells at 1 uM by ELISA; type: cell-based
Chain of Plasminogen activator inhibitor 1 (Homo sapiens) (P05121 whole entry): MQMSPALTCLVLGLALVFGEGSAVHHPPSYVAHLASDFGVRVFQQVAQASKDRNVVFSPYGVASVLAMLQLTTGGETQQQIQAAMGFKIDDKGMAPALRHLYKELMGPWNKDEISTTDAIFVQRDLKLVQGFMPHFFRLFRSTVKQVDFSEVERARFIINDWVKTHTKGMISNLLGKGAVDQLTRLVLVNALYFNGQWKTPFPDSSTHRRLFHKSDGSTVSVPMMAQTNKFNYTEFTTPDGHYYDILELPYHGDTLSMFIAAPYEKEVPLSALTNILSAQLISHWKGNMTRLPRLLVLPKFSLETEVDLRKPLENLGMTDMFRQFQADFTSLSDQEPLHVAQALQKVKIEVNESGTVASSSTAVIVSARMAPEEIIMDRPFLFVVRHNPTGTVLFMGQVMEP

[11] = molecular target: Mast/stem cell growth factor receptor Kit (Homo sapiens) (UniProt P10721); assay: Inhibition of cKit (unknown origin) at 10 uM
Chain of Mast/stem cell growth factor receptor Kit (Homo sapiens) (P10721 whole entry): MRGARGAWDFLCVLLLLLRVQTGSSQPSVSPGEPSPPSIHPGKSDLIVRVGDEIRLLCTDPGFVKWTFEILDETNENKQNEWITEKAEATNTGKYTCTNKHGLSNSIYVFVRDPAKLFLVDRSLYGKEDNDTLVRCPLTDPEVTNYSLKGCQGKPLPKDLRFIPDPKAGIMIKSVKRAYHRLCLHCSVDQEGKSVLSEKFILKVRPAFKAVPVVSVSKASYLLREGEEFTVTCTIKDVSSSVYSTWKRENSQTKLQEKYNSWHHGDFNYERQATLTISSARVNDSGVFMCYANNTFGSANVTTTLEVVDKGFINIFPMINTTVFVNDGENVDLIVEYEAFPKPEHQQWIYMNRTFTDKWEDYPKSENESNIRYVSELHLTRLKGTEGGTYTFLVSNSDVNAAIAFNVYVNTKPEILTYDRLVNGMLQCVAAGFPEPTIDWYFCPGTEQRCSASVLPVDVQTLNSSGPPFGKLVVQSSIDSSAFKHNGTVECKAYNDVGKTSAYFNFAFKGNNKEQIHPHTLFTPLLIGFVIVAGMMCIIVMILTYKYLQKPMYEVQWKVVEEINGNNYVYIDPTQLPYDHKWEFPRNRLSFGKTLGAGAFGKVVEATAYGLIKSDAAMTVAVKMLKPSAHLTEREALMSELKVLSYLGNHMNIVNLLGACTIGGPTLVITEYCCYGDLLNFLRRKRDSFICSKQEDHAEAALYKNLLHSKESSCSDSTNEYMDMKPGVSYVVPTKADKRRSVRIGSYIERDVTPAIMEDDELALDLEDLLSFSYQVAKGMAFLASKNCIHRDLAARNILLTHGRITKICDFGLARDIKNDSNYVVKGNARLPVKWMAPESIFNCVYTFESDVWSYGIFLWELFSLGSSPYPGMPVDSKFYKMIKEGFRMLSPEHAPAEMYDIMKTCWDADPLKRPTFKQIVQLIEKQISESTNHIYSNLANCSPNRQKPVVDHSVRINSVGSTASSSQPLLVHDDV
Procedure, shortened: (§2)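 Cell-free kinase profiling was run as a standard 33P-ATP-based in vitro kinase assay.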

[12] = molecular target: Induced myeloid leukemia cell differentiation protein Mcl-1 (Homo sapiens) (UniProt Q07820); assay: Inhibition of EGF-induced phosphorylated Mcl1 in human MDA-MB-231 cells at 1 uM by ELISA; type: cell-based
Chain of Induced myeloid leukemia cell differentiation protein Mcl-1 (Homo sapiens) (Q07820 whole entry): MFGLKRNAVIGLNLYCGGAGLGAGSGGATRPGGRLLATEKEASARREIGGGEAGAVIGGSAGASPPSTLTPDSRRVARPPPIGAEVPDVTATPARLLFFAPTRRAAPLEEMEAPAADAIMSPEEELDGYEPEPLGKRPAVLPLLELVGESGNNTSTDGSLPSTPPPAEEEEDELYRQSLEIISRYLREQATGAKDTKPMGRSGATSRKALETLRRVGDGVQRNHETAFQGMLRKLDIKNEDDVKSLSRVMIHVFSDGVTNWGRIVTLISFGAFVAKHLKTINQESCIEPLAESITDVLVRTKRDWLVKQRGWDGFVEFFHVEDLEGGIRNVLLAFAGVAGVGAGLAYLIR

MDA-MB-231 [13] = assay: Induction of apoptosis in human […] cells assessed as loss of mitochondrial membrane potential at 5 uM after 24 hrs by JC-1 staining based flow cytometry; type: functional, cell-based
Procedure, shortened: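 Cells treated at 5μM for 24 h, trypsinized, stained with JC-1 (1μg/ml) for 15 min at 37°C, washed in PBS and analysed by flow cytometry in FL1 and FL2 channels.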

[14] = molecular target: Epidermal growth factor receptor (Homo sapiens) (UniProt P00533); assay: Inhibition of EGF-induced EGFR2 phosphorylation in human MDA-MB-231 cells at 1 uM by ELISA; type: cell-based
Chain of Epidermal growth factor receptor (Homo sapiens) (P00533 whole entry): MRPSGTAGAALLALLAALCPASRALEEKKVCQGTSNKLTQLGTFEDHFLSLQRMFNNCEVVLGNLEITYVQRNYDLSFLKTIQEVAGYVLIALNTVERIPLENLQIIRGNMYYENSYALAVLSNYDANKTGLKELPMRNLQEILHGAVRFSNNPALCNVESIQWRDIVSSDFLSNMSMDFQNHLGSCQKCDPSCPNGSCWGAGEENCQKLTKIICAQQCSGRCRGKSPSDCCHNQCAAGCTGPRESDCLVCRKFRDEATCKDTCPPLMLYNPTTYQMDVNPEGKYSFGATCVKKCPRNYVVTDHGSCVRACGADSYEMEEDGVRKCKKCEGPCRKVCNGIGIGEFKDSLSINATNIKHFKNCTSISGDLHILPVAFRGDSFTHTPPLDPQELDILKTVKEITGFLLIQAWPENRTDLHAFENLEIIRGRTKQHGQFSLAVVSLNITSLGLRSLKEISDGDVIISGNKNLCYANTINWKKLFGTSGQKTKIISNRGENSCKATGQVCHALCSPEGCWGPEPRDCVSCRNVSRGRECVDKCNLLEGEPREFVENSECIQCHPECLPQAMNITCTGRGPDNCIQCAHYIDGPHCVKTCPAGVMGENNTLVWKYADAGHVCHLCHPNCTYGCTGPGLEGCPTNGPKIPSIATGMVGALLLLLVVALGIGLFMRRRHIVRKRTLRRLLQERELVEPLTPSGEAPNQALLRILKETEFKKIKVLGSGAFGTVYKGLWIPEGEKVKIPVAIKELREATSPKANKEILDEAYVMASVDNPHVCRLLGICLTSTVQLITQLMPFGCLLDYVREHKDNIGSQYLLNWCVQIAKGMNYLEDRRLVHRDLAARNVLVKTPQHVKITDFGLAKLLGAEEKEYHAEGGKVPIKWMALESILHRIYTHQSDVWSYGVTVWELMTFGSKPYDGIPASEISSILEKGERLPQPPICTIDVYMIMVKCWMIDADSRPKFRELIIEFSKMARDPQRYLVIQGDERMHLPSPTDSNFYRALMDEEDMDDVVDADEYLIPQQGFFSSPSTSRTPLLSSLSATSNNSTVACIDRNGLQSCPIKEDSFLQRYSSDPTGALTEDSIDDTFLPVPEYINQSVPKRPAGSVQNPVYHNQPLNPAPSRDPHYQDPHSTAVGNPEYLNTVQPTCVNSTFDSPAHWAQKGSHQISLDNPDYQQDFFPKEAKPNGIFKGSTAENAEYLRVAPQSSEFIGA
Procedure, shortened: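 MDA-MB-231 cells pretreated 1 h in serum-free medium, then EGF-stimulated for 15 min and lysed. Equal lysate protein (Bradford) assayed by ELISA kits for p-EGFR (Tyr1068, Tyr845, Tyr1173) and p-HER2. Absorbance read at 450 nm, normalized to total EGFR or HER2.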

MDA-MB-231 [15] = assay: Cytotoxicity against human […] cells assessed as cell viability at 5 uM by MTT assay in presence of z-IETD-FMK caspase-8 inhibitor; type: functional, cell-based; procedure, shortened: as §1
MDA-MB-231 [16] = assay: Inhibition of INS expression in human MDA-MB-231 cells at 5 uM by ELISA; type: functional, cell-based
[17] = molecular target: Platelet-derived growth factor receptor alpha (Homo sapiens) (UniProt P16234); assay: Inhibition of PDGFRalpha (unknown origin) at 10 uM; procedure, shortened: as §2
Chain of Platelet-derived growth factor receptor alpha (Homo sapiens) (P16234 whole entry): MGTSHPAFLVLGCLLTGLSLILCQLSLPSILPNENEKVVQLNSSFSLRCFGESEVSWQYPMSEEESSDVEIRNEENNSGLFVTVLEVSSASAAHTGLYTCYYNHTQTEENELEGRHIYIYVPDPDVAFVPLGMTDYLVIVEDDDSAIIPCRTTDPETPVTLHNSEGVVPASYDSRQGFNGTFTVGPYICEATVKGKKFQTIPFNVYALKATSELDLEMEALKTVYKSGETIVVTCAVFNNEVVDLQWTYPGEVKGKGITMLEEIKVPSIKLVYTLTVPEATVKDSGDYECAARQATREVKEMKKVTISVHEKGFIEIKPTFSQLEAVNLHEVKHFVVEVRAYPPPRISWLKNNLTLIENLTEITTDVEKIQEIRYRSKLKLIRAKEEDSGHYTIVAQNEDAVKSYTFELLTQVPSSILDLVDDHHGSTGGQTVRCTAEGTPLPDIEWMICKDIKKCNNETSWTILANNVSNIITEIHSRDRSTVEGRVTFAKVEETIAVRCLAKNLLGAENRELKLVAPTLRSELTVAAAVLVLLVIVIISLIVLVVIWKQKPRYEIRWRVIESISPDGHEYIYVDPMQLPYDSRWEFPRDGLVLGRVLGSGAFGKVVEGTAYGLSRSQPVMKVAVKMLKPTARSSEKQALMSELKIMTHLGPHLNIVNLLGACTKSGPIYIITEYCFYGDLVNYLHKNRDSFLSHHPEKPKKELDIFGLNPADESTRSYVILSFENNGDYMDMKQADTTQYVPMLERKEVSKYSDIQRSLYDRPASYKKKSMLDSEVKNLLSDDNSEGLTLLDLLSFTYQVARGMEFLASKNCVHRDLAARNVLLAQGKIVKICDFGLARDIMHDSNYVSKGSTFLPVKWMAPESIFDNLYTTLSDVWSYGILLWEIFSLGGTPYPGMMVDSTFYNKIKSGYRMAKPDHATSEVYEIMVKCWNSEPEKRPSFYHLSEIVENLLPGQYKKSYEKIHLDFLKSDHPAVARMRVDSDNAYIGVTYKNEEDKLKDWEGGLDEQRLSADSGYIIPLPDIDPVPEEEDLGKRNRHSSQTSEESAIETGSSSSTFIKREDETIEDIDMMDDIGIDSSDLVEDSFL

MCF7 [18] = assay: Cell cycle arrest in human […] cells assessed as accumulation at G1 phase at 5 uM by propidium iodide staining by FACS analysis (reference value: 62.88%); type: functional
MDA-MB-231 [19] = assay: Cell cycle arrest in human […] cells assessed as accumulation at subG1 phase at 2.5 uM by propidium iodide staining by FACS analysis (reference value: 0.3%); type: functional
MDA-MB-231 [20] = assay: Cell cycle arrest in human […] cells assessed as accumulation at G2 phase at 2.5 uM by propidium iodide staining by FACS analysis (reference value: 22.74%); type: functional
MCF7 [21] = assay: Cell cycle arrest in human […] cells assessed as accumulation at G1 phase at 2.5 uM by propidium iodide staining by FACS analysis (reference value: 62.88%); type: functional
MDA-MB-231 [22] = assay: Cell cycle arrest in human […] cells assessed as accumulation at S phase at 5 uM by propidium iodide staining by FACS analysis (reference value: 13.72%); type: functional
MDA-MB-231 [23] = assay: Antiproliferative activity against human ER-positive MDA-MB-231 cells after 24 hrs by MTT assay; type: functional, cell-based; details: mda-mb-231

## CCN(CC)CCO/N=C(\c1ccc(SC)cc1)c1cccc2ccccc12
MCF7 [1]
  Activity: Active
MDA-MB-231 [2]
  inhibition: Active
[3]
  inhibition: inactive
[4]
  inhibition: inactive
[5]
  inhibition: Active
MDA-MB-231 [6]
  Activity: inactive
MDA-MB-231 [7]
  Activity: Active
MDA-MB-231 [8]
  inhibition: Active
MCF7 [9]
  Activity: Active
[10]
  inhibition: Active
[11]
  inhibition: inactive
[12]
  inhibition: Active
MDA-MB-231 [13]
  Activity: Active
[14]
  inhibition: Active
MDA-MB-231 [15]
  Activity: inactive
MDA-MB-231 [16]
  inhibition: inactive
[17]
  inhibition: inactive

## CCN(CC)CCO/N=C(\c1ccc(SC)cc1)c1cccc2ccccc12.O=C(O)C(=O)O
MCF7 [18]
  Activity: 74.66%
MDA-MB-231 [19]
  Activity: 0.99%
MDA-MB-231 [20]
  Activity: 6.22%
MCF7 [21]
  Activity: 70.71%
MDA-MB-231 [22]
  Activity: 3.65%
MDA-MB-231 [23]
  EC50: 7.2 µM
